Source: ChEMBL document CHEMBL3421617, “Synthesis of selenazolopyridine derivatives with capability to induce apoptosis in human breast carcinoma MCF-7 cells through scavenge of intracellular ROS” (Eur J Med Chem, 2015)
pIC50: −log10 of the molar value. Active and inactive are the calls of the source. The calls are words filed in the database; no cut-off is given here.

Key:
[1] = system: HepG2; assay: Cytotoxicity against human HepG2 cells assessed as cell viability after 72 hrs by MTT assay; type: functional, cell-based; conditions: HepG2, 72 h
How it was run: (§1)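 Cells obtained from ATCC; human normal liver L02 included as the non-cancer line. Cells treated with various concentrations for 72 h. Viability read by MTT assay and IC50 values calculated from the concentration series.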

[2] = system: MCF7; assay: Cytotoxicity against human MCF7 cells assessed as cell viability after 72 hrs by MTT assay; type: functional, cell-based; conditions: for pIC50: MCF7, 72 h; how it was run: as §1
[3] = Cytotoxicity against human L02 cells assessed as cell viability after 72 hrs by MTT assay; type: cell-based; conditions: L02, 72 h; how it was run: as §1
[4] = system: MCF7; assay: Cell cycle arrest in human MCF7 cells assessed as cells at Sub-G1 phase at 30 uM by flow cytometry (reference value: 3.3%); type: functional
[5] = system: MCF7; assay: Cell cycle arrest in human MCF7 cells assessed as cells at Sub-G1 phase at 20 uM by flow cytometry (reference value: 3.3%); type: functional
[6] = system: MCF7; assay: Cell cycle arrest in human MCF7 cells assessed as cells at G0/G1 phase at 30 uM by flow cytometry (reference value: 41.9%); type: functional
[7] = system: MCF7; assay: Cell cycle arrest in human MCF7 cells assessed as cells at G2/M phase at 40 uM by flow cytometry (reference value: 41.5%); type: functional
[8] = Antioxidant activity assessed as ABTS radical scavenging activity; type: physicochemical; conditions: TDE = time-dependent effect
[9] = system: MCF7; assay: Cell cycle arrest in human MCF7 cells assessed as cells at G2/M phase at 20 uM by flow cytometry (reference value: 41.5%); type: functional
[10] = system: MCF7; assay: Inhibition of intracellular ROS production in human MCF7 cells assessed as decrease in DHE fluorescence intensity at 80 uM after 30 mins by fluorescence microscopy; type: functional, cell-based
How it was run: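 Cells loaded with DHE (10 µM) in a culture dish at 37 °C for 30 min, then treated at 80 µM. Imaged at once by fluorescence microscopy, with red DHE fluorescence followed for 30 min.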

[11] = system: MCF7; assay: Cell cycle arrest in human MCF7 cells assessed as cells at G2/M phase at 30 uM by flow cytometry (reference value: 41.5%); type: functional
[12] = system: MCF7; assay: Inhibition of intracellular ROS production in human MCF7 cells assessed as decrease in DHE fluorescence intensity after 30 mins; type: functional, cell-based
How it was run: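 MCF-7 cells loaded with 10 µM DHE in PBS for 30 min, then exposed to different concentrations of compound. Intracellular ROS followed as DHE fluorescence on a microplate reader, excitation 300 nm and emission 610 nm, over 30 min.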

[13] = system: MCF7; assay: Cell cycle arrest in human MCF7 cells assessed as cells at Sub-G1 phase by flow cytometry; type: functional, cell-based
[14] = system: MCF7; assay: Cell cycle arrest in human MCF7 cells assessed as cells at S phase at 20 uM by flow cytometry (reference value: 16.6%); type: functional
[15] = system: MCF7; assay: Cell cycle arrest in human MCF7 cells assessed as cells at G0/G1 phase at 40 uM by flow cytometry (reference value: 41.9%); type: functional
[16] = system: MCF7; assay: Cell cycle arrest in human MCF7 cells assessed as cells at S phase at 30 uM by flow cytometry (reference value: 16.6%); type: functional
[17] = system: MCF7; assay: Cell cycle arrest in human MCF7 cells assessed as cells at S phase at 40 uM by flow cytometry (reference value: 16.6%); type: functional
[18] = Antioxidant activity assessed as DPPH free radical scavenging activity; type: physicochemical; conditions: TDE = time-dependent effect
[19] = system: MCF7; assay: Cell cycle arrest in human MCF7 cells assessed as cells at Sub-G1 phase at 40 uM by flow cytometry (reference value: 3.3%); type: functional
[20] = system: MCF7; assay: Cell cycle arrest in human MCF7 cells assessed as cells at G0/G1 phase at 20 uM by flow cytometry (reference value: 41.9%); type: functional

Compound	pIC50 [1]	pIC50 [2]	pIC50 [3]	further results
Clc1ccccc1Nc1nc2cccnc2[se]1	3.74	4.36	4.07	–
Cc1cccc(Nc2nc3cccnc3[se]2)c1	4.25	4.25	4.26	–
Cc1ccc(Nc2nc3cccnc3[se]2)cc1	3.63	4.04	3.68	–
Cc1ccccc1Nc1nc2cccnc2[se]1	3.30	4.28	3.92	–
c1ccc(Nc2nc3cccnc3[se]2)cc1	4.24	4.65	3.79	Activity [4]: 36.7%; Activity [5]: 27.1%; Activity [6]: 50.5%; Activity [7]: 13.4%; Activity [8]: tde; Activity [9]: 7.5%; inhibition [10]: Active; Activity [11]: 20.3%; inhibition [2]: Dose-dependent effect; inhibition [12]: Dose-dependent effect; Activity [13]: Dose-dependent effect; Activity [14]: 34.3%; Activity [15]: 50.8%; Activity [16]: 22.3%; Activity [17]: 25.8%; Activity [18]: tde; Activity [19]: 58.3%; Activity [20]: 58.2%
Brc1ccccc1Nc1nc2cccnc2[se]1	4.13	3.73	3.77	–
Cc1ccc(Nc2nc3cccnc3[se]2)cc1C	3.84	3.69	3.74	–
